Assay results: ChEMBL document CHEMBL6078712, “Triterpenoid phthalimides as selective anti-cancer agents targeting mitochondrial apoptosis” (Eur J Med Chem, 2025)
Activity calls are given as the source filed them. No cut-off for these calls is given here.

Assays:
[1] = Cytotoxicity against human MRC5 cells assessed as inhibition of cell growth incubated for 72 hrs by MTS assay; type: toxicity, cell-based
Summary of the method: (§1)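 MTS assay on eight human cancer lines and two non-tumour fibroblast lines. IC50 is the concentration that inhibits cell growth by 50 %. SD typically up to 15 % of the mean.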

[2] = tested on: CCRF-CEM; test: Inhibition of RNA synthesis in human CCRF-CEM cells at 5 times IC50 incubated for 24 hrs by BrU incorporation based flow cytometry; type: functional
Summary of the method: (§2)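 Fixed in 1 % paraformaldehyde/0.05 % NP-40 (15 min at room temperature, then 4 °C overnight). Stained with cross-reacting anti-BrdU plus FITC secondary (45 min each), then PI/RNase A. Flow cytometry; % BrU-positive cells.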

[3] = tested on: CCRF-CEM; test: Induction of apoptosis in human CCRF-CEM cells assessed as viable cells at 1 times IC50 incubated for 24 hrs by Annexin V-FITC and PI staining based flow cytometric analysis (reference value: 97.4 %); type: functional
Summary of the method: (§3)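 Washed in Ca2+-containing binding buffer, then stained 15 min at room temperature in the dark with Annexin V-FITC and propidium iodide (PI at half the kit-recommended level). Read at once by flow cytometry with a 488 nm laser, ≥10,000 cells. Debris excluded; quadrants viable, early apoptotic, late apoptotic/necrotic, necrotic. Three independent experiments.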

[4] = Plasma protein binding in human assessed as fraction bound at 10 uM incubated for 4 hrs by rapid equilibrium dialysis based RF-MS analysis; type: ADME, cell-free; settings: read-out: PPB (converted)
Summary of the method: (§4)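 Human plasma stability, plasma protein binding and liver microsome stability, each run in triplicate. Error deviations below 10 %.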

[5] = tested on: CCRF-CEM; test: Induction of apoptosis in human CCRF-CEM cells assessed as downregulation of caspase-3 expression at 5 times IC50 incubated for 24 hrs by Western blotting analysis; type: functional, cell-based
Summary of the method: (§5)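 30 µg protein per lane on SDS-PAGE, transferred to nitrocellulose, blocked in 5 % BSA/TBS-Tween. Primary antibodies overnight at 4 °C (Akt, P-Akt Ser473, STAT-3, caspase-3, PARP, cyclin D, cyclin A, Bcl-xL, Bak, Bid, Bim), then HRP secondary and ECL detection. GAPDH as loading control.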

[6] = tested on: CCRF-CEM; test: Induction of cell cycle arrest in human CCRF-CEM cells assessed as downregulation of Cyclin D expression at 1 to 5 times IC50 incubated for 24 hrs by Western blotting analysis; type: functional, cell-based; summary of the method: as §5
[7] = tested on: Mitochondrial membrane; test: Induction of mitochondrial membrane potential depolarization in human CCRF-CEM cells assessed as fold increase in fluorescence intensity incubated for 24 hrs by JC-1 staining based flow cytometry; type: cell membranes
[8] = Stability in human plasma assessed as compound remaining at 2 uM incubated for 15 mins by RF-MS analysis; type: ADME, cell-free; settings: read-out: Stability; summary of the method: as §4
[9] = tested on: CCRF-CEM; test: Induction of apoptosis in human CCRF-CEM cells assessed as necrotic cells at 5 times IC50 incubated for 24 hrs by Annexin V-FITC and PI staining based flow cytometric analysis (reference value: 0.4 %); type: functional; summary of the method: as §3
[10] = tested on: CCRF-CEM; test: Cytotoxicity against human CCRF-CEM cells assessed as inhibition of cell growth incubated for 72 hrs by MTS assay; type: functional, cell-based; summary of the method: as §1
[11] = tested on: HCT 116 TP53(-/-); test: Cytotoxicity against human HCT116-p53-null cells assessed as inhibition of cell growth incubated for 72 hrs by MTS assay; type: functional, cell-based; summary of the method: as §1
[12] = tested on: U2OS; test: Cytotoxicity against human U2OS cells assessed as inhibition of cell growth incubated for 72 hrs by MTS assay; type: functional, cell-based; summary of the method: as §1
[13] = Metabolic stability in human liver microsomes assessed as parent compound remaining at 2 uM incubated for 15 mins in presence of NADPH by RF-MS analysis; type: ADME, Microsome; settings: read-out: Stability; summary of the method: as §4
[14] = tested on: CCRF-CEM; test: Inhibition of DNA synthesis in human CCRF-CEM cells at 5 times IC50 incubated for 24 hrs by BrdU incorporation based flow cytometry; type: functional
Summary of the method: (§6)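 Fixed in ice-cold 70 % ethanol, DNA denatured in 2 M HCl for 30 min, neutralised with borax. Stained with anti-BrdU plus FITC secondary, then PI/RNase A for 1 h. Flow cytometry; % BrdU-positive cells.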

[15] = Cytotoxicity against human BJ cells assessed as inhibition of cell growth incubated for 72 hrs by MTS assay; type: toxicity, cell-based; summary of the method: as §1
[16] = tested on: CCRF-CEM; test: Induction of apoptosis in human CCRF-CEM cells assessed as late apoptotic cells at 5 times IC50 incubated for 24 hrs by Annexin V-FITC and PI staining based flow cytometric analysis (reference value: 0.4 %); type: functional; summary of the method: as §3
[17] = tested on: CCRF-CEM; test: Induction of cell cycle arrest in human CCRF-CEM cells assessed as downregulation of AKT phosphorylation at 5 times IC50 incubated for 24 hrs by Western blotting analysis; type: functional, cell-based; summary of the method: as §5
[18] = tested on: CCRF-CEM; test: Induction of apoptosis in human CCRF-CEM cells assessed as early apoptotic cells at 5 times IC50 incubated for 24 hrs by Annexin V-FITC and PI staining based flow cytometric analysis (reference value: 2.1 %); type: functional; summary of the method: as §3
[19] = Stability in human plasma assessed as compound remaining at 2 uM incubated for 60 mins by RF-MS analysis; type: ADME, cell-free; settings: read-out: Stability; summary of the method: as §4
[20] = tested on: CCRF-CEM; test: Inhibition of DNA synthesis in human CCRF-CEM cells at 1 times IC50 incubated for 24 hrs by BrdU incorporation based flow cytometry; type: functional; summary of the method: as §6
[21] = Cytotoxicity against human K562-Tax cells assessed as inhibition of cell growth incubated for 72 hrs by MTS assay; type: functional, cell-based; summary of the method: as §1
[22] = tested on: CCRF-CEM; test: Induction of apoptosis in human CCRF-CEM cells assessed as early apoptotic cells at 1 times IC50 incubated for 24 hrs by Annexin V-FITC and PI staining based flow cytometric analysis (reference value: 2.1 %); type: functional; summary of the method: as §3
[23] = tested on: CCRF-CEM; test: Induction of apoptosis in human CCRF-CEM cells assessed as viable cells at 5 times IC50 incubated for 24 hrs by Annexin V-FITC and PI staining based flow cytometric analysis (reference value: 97.4 %); type: functional; summary of the method: as §3
[24] = tested on: CCRF-CEM; test: Induction of cell cycle arrest in human CCRF-CEM cells assessed as downregulation of total STAT3 expression at 1 to 5 times IC50 incubated for 24 hrs by Western blotting analysis; type: functional, cell-based; summary of the method: as §5
[25] = tested on: CCRF-CEM; test: Induction of apoptosis in human CCRF-CEM cells assessed as upregulation of BID expression at 1 to 5 times IC50 incubated for 24 hrs by Western blotting analysis; type: functional, cell-based; summary of the method: as §5
[26] = Metabolic stability in human liver microsomes assessed as parent compound remaining at 2 uM incubated for 30 mins in presence of NADPH by RF-MS analysis; type: ADME, Microsome; settings: read-out: Stability; summary of the method: as §4
[27] = tested on: CCRF-CEM; test: Induction of apoptosis in human CCRF-CEM cells assessed as necrotic cells at 1 times IC50 incubated for 24 hrs by Annexin V-FITC and PI staining based flow cytometric analysis (reference value: 0.4 %); type: functional; summary of the method: as §3
[28] = Metabolic stability in human liver microsomes assessed as parent compound remaining at 2 uM incubated for 60 mins in presence of NADPH by RF-MS analysis; type: ADME, Microsome; settings: read-out: Stability; summary of the method: as §4
[29] = Stability in human plasma assessed as compound remaining at 2 uM incubated for 120 mins by RF-MS analysis; type: ADME, cell-free; settings: read-out: Stability; summary of the method: as §4
[30] = tested on: CEM-DNR; test: Cytotoxicity against human CEM-DNR cells assessed as inhibition of cell growth incubated for 72 hrs by MTS assay; type: functional, cell-based; summary of the method: as §1
[31] = tested on: CCRF-CEM; test: Induction of cell cycle arrest in human CCRF-CEM cells assessed as downregulation of AKT phosphorylation at 1 times IC50 incubated for 24 hrs by Western blotting analysis; type: functional, cell-based; summary of the method: as §5
[32] = tested on: HCT-116; test: Cytotoxicity against human HCT-116 cells assessed as inhibition of cell growth incubated for 72 hrs by MTS assay; type: functional, cell-based; settings: HCT-116, 72 h; summary of the method: as §1
[33] = tested on: CCRF-CEM; test: Induction of cell cycle arrest in human CCRF-CEM cells assessed as increase in accumulation of G0/G1 phase at 1 times IC50 incubated for 24 hrs by RNase/PI staining based flow cytometry; type: functional
Summary of the method: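 Propidium iodide staining and flow cytometry with a 488 nm laser, ≥10,000 intact cells. Phase proportions compared with untreated cells; SEM of three independent experiments.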

[34] = tested on: CCRF-CEM; test: Induction of apoptosis in human CCRF-CEM cells assessed as upregulation of BIM expression at 1 to 5 times IC50 incubated for 24 hrs by Western blotting analysis; type: functional, cell-based; summary of the method: as §5
[35] = tested on: CCRF-CEM; test: Induction of cell cycle arrest in human CCRF-CEM cells assessed as downregulation of Cyclin A expression at 5 times IC50 incubated for 24 hrs by Western blotting analysis; type: functional, cell-based; summary of the method: as §5
[36] = tested on: A549; test: Cytotoxicity against human A549 cells assessed as inhibition of cell growth incubated for 72 hrs by MTS assay; type: functional, cell-based; settings: A549, 72 h; summary of the method: as §1
[37] = Stability in human plasma assessed as compound remaining at 2 uM incubated for 30 mins by RF-MS analysis; type: ADME, cell-free; settings: read-out: Stability; summary of the method: as §4
[38] = tested on: CCRF-CEM; test: Induction of apoptosis in human CCRF-CEM cells assessed as late apoptotic cells at 1 times IC50 incubated for 24 hrs by Annexin V-FITC and PI staining based flow cytometric analysis (reference value: 0.4 %); type: functional; summary of the method: as §3
[39] = tested on: K562; test: Cytotoxicity against human K562 cells assessed as inhibition of cell growth incubated for 72 hrs by MTS assay; type: functional, cell-based; settings: K562, 72 h; summary of the method: as §1
[40] = tested on: CCRF-CEM; test: Inhibition of RNA synthesis in human CCRF-CEM cells at 1 times IC50 incubated for 24 hrs by BrU incorporation based flow cytometry; type: functional; summary of the method: as §2

- fraction unbound at 4 h, 10 µM [4]: 0.425
- Activity [7]: Dose-dependent-effect
- remaining at 0.25 h, 2 µM [8]: 98%
- remaining at 0.25 h, 2 µM [13]: 103%
- remaining at 1 h, 2 µM [19]: 96%
- remaining at 0.5 h, 2 µM [26]: 104%
- remaining at 1 h, 2 µM [28]: 98%
- remaining at 2 h, 2 µM [29]: 85%
- remaining at 0.5 h, 2 µM [37]: 95%
Compound: CC(=O)O[C@H]1CC[C@]2(C)[C@H]3CC[C@@H]4[C@H]5[C@H](c6cc7c(c(-c8ccccc8)c6)C(=O)N(c6nccs6)C7=O)CC[C@]5(C(=O)O)CC[C@@]4(C)[C@]3(C)CC[C@H]2C1(C)C
- IC50 at 72 h [1]: 27.8 µM
- inhibition (INH) [2]: 36.1%
- Activity [3]: 92.3%
- Activity [5]: Active
- Activity [6]: Active
- Activity [9]: 0%
- IC50 [10]: 2.52 µM
- IC50 [11]: 18.6 µM
- IC50 [12]: 16.8 µM
- inhibition (INH) [14]: 18.5%
- IC50 at 72 h [15]: 31.7 µM
- Activity [16]: 3.2%
- Activity [17]: Active
- Activity [18]: 6%
- inhibition (INH) [20]: 37.2%
- IC50 [21]: 24.5 µM
- Activity [22]: 5.1%
- Activity [23]: 90.8%
- Activity [24]: Active
- Activity [25]: Active
- Activity [27]: 0%
- IC50 [30]: 30.5 µM
- Activity [31]: Active
- IC50 [32]: 13.1 µM
- Activity [33]: Active; Slight Increased Activity Observed
- Activity [34]: Active
- Activity [35]: Active
- IC50 [36]: 20.8 µM
- Activity [38]: 2.6%
- IC50 [39]: 21.4 µM
- inhibition (INH) [40]: 28%
